Measured values reported in BindingDB's records for doi:10.1016/j.bmc.2013.02.060 (National Institute On Drug Abuse and The National Institute …, 2013).

Target: Delta-type opioid receptor (Homo sapiens, UniProt P41143)
Experiment: Displacement of [3H]DADLE from human recombinant delta opioid receptor expressed in CHO cell membranes after 2 hrs by liquid scintillation counting analysis
Method in brief: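 Human DOR stably expressed in CHO cells; washed membranes (~30 µg protein/tube) incubated with ~2 nM [3H]DADLE and 10 drug concentrations in 50 mM Tris-HCl pH 7.4 with protease inhibitors, 2 h at 25 °C. Levallorphan defined nonspecific binding.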

Sequence of Delta-type opioid receptor (P41143 whole entry): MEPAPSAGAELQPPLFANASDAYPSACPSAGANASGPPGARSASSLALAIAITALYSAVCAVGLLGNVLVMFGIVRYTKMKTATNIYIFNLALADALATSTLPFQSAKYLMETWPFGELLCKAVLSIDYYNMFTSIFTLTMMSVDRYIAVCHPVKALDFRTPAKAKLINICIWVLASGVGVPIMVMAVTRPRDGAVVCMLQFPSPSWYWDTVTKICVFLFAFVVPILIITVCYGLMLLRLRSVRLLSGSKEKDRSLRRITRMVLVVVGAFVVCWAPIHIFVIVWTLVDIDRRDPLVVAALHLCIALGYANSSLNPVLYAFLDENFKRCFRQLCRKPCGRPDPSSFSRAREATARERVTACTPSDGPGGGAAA

Oc1ccc2c(c1)[C@]1(CCc3ccccc3)CCN(CCc3ccccc3)C[C@@H]1O2
Ki: 0.039 µM

CN1CC[C@@]2(CCc3ccc(F)cc3)c3cc(O)ccc3O[C@H]2C1
Ki: 0.128 µM

CN1CC[C@@]2(C)c3cc(O)ccc3O[C@H]2C1
Ki: > 10 µM

CN1CC[C@@]2(CCCCCc3ccccc3)c3cc(O)ccc3O[C@H]2C1
Ki: 0.075 µM

Oc1ccc2c(c1)[C@]1(CCc3ccccc3)CCN(CCc3cccc(C(F)(F)F)c3)C[C@@H]1O2
Ki: 0.063 µM

Oc1ccc2c(c1)[C@]1(CCc3ccccc3)CCN(CCc3ccccc3C(F)(F)F)C[C@@H]1O2
Ki: 0.136 µM

Oc1ccc2c(c1)[C@]1(CCc3ccccc3)CCN(CC3CC3)C[C@@H]1O2
Ki: 0.024 µM

Oc1ccc2c(c1)[C@]1(CCc3ccccc3)CCN(CCCc3ccccc3)C[C@@H]1O2
Ki: 0.111 µM

CCCC[C@@]12CCN(C)C[C@@H]1Oc1ccc(O)cc12
Ki: 0.207 µM

Oc1ccc2c(c1)[C@]1(CCc3ccccc3)CCN(CCc3ccc(C(F)(F)F)cc3)C[C@@H]1O2
Ki: 0.026 µM

Oc1ccc2c(c1)[C@]1(CCc3ccccc3)CCN(CCc3ccc(F)cc3)C[C@@H]1O2
Ki: 0.034 µM

Oc1ccc2c(c1)[C@]1(CCc3ccccc3)CCN(CCc3ccccc3F)C[C@@H]1O2
Ki: 0.026 µM

CN1CC[C@@]2(CCc3ccccc3F)c3cc(O)ccc3O[C@H]2C1
Ki: 0.052 µM
